Results on six compounds are retold here after ChEMBL document CHEMBL1817603, “Antibacterial polyketides from the jellyfish-derived fungus Paecilomyces variotii” (2011).

Molecules are shown by their SMILES. Values after ≈ are worked out from the molar mass of the structure shown.

Common to all, as to type: functional
One test concerns Vibrio parahaemolyticus. Briefly: Antimicrobial activity against multidrug-resistant Vibrio parahaemolyticus 7001 after 24 hrs by microtiter plate based MIC assay. The note with it: Vibrio parahaemolyticus, 7001, 24 h. Summed up:
(§1)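 Broth microdilution MIC in LB broth. Compounds were twofold serially diluted in 0.5% MeOH, and reference antibiotics were diluted from 40 to 0.31 μg/mL per well. The bacterial inoculum was adjusted by turbidity at 600 nm to a 0.5 McFarland standard. Test solution was added at one part to nine parts culture, then incubated at 36 °C for 24 h. The assay was run in triplicate, with vehicle-matched blank growth controls.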

Test [1] deals with Staphylococcus aureus. The experiment in a line: Antimicrobial activity against methicillin-resistant Staphylococcus aureus 3089 after 24 hrs by microtiter plate based MIC assay. Particulars: Staphylococcus aureus, 3089, 24 h. Summed up: as §1
Test [2] deals with Staphylococcus aureus. Briefly: Antimicrobial activity against Staphylococcus aureus SG 511 after 24 hrs by microtiter plate based MIC assay. The note with it: SG 511, 24 h. Summed up: as §1

The MIC is the lowest concentration that inhibits growth of the organism.

`CCCCCCCC[C@@H]1OC(=O)c2c(O)cccc21` [PAECILOCIN A]: the MIC with Vibrio parahaemolyticus, in the test with Staphylococcus aureus [1] and in the test with Staphylococcus aureus [2] was > 40 µg/mL each time.
Take `CCCCCCCC[C@]1(OC)O[C@@H](OC)c2c(O)cccc21` [PAECILOCIN C]: the MIC is > 40 µg/mL in the test on Vibrio parahaemolyticus, 40 µg/mL (≈ 130 µM) in the test with Staphylococcus aureus [1] and 20 µg/mL (≈ 64.8 µM) against Staphylococcus aureus [2].
As to `C[C@H]1COc2c(N3CCN(C)CC3)c(F)cc3c(=O)c(C(=O)O)cn1c23.C[C@H]1COc2c(N3CCN(C)CC3)c(F)cc3c(=O)c(C(=O)O)cn1c23.O` [LEVOFLOXACIN], in the test with Vibrio parahaemolyticus, the lowest concentration to inhibit growth (MIC) was 0.156 µg/mL.
Compound `CN(C)[C@@H]1C(O)=C(C(N)=O)C(=O)[C@@]2(O)C(O)=C3C(=O)c4c(O)cccc4[C@@](C)(O)[C@H]3C[C@@H]12` [TETRACYCLINE] had an MIC in the test on Staphylococcus aureus [2] of 1.25 µg/mL (≈ 2.81 µM).
`CN[C@H](CC(C)C)C(=O)N[C@H]1C(=O)N[C@@H](CC(N)=O)C(=O)N[C@H]2C(=O)N[C@H]3C(=O)N[C@H](C(=O)N[C@H](C(=O)O)c4cc(O)cc(O)c4-c4cc3ccc4O)[C@H](O)c3ccc(c(Cl)c3)Oc3cc2cc(c3O[C@@H]2O[C@H](CO)[C@@H](O)[C@H](O)[C@H]2O[C@H]2C[C@](C)(N)[C@H](O)[C@H](C)O2)Oc2ccc(cc2Cl)[C@H]1O` [VANCOMYCIN]: the MIC in the test on Staphylococcus aureus [1] turned out to be 0.625 µg/mL (≈ 0.431 µM).
For the compound `CCCCCCCC[C@]1(OC)O[C@H](OC)c2c(O)cccc21` [PAECILOCIN B], the MIC was > 40 µg/mL against Vibrio parahaemolyticus, 20 µg/mL (≈ 64.8 µM) against Staphylococcus aureus [1] and 5 µg/mL (≈ 16.2 µM) with Staphylococcus aureus [2].
